PAFAH2 inh: PAFAH2 (human) inhibition; recombinant PAFAH2, FP-rhodamine activity probe, fluorescence polarization; Q99487; 340,000 compounds, 0.99% hits; AID 492956; inhibition, % at 3.39 µM;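 active means inhibition above the mean over all tested compounds plus 3 SD, cut at about 30% in these data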;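 further: inhibitors block probe labeling of enzyme so polarization drops; 0% = enzyme with DMSO and 100% = wells lacking PAFAH2 protein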
PAFAH1B3 inh: inhibitors of human PAFAH1B3; Q15102; 340,000 compounds, 0.28% hits; inhibition, % at 3.39 µM; recombinant PAFAH1B3, FP-rhodamine probe, fluorescence polarization;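 active means inhibition above the screen-wide average of all tested compounds plus 3 SD, cut at about 25% in these data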;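 further: 0% = enzyme with DMSO only and 100% = wells lacking PAFAH1B3 protein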
PAFAH1B2 FP inh: blocks human PAF acetylhydrolase 1b catalytic subunit 2; P68402; recombinant PAFAH1B2, FP-rhodamine activity probe, fluorescence polarization; inhibition, % at 3.39 µM; 340,000 compounds, 1.2% hits; AID 492953;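 active means inhibition above the mean of all tested compounds plus 3 SD, cut at about 24% in these data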;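 further: 0% = enzyme with DMSO and 100% = wells lacking PAFAH1B2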
Target sequence (P68402 whole entry, looked up): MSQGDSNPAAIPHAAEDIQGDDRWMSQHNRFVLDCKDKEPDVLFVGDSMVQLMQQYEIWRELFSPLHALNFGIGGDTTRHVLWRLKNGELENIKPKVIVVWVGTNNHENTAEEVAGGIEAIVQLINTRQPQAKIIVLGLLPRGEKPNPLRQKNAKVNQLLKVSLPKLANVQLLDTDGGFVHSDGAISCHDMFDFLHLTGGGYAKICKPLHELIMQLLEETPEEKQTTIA
ARFGAP1 inhibitor: rat ARFGAP1 inhibition; 360,000 compounds, 0.26% hits; Arfgap1-stimulated ARF1 GTP hydrolysis, GDP FP detection; inhibition, % at 16.5 µM;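 active means inhibition above a per-plate limit, mean inhibition of low control wells plus 3 SD, cut at about 25% in these data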;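 further: 0% = DMSO wells with enzyme and 100% = wells lacking Arfgap1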
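System: truncated rat Arfgap1 GAP domain / Medium: HEPES-based buffer, pH 7.5 / Also added: N-terminally truncated human ARF1-GTP substrate / Incubation: enzyme reaction 120 min at 25 °C after 20 min preincubation / Measured by: FP of antibody-bound GDP Alexa 633 tracer, ex 620/em 688 nm / Replicates: singlicate, each compound tested once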
ASAP1 GAP inh: ASAP1 ArfGAP inhibition | inhibition, % at 16.5 µM | Q9ULH1 | 360,000 compounds, 0.19% hits | ASAP1-stimulated ARF1 GTP hydrolysis, GDP FP detection | AID 624377; in the data active means inhibition above about 25%;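 further: 0% = vehicle with enzyme and substrate and 100% = no enzyme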
Target sequence (Q9ULH1 325-724 limits assumed): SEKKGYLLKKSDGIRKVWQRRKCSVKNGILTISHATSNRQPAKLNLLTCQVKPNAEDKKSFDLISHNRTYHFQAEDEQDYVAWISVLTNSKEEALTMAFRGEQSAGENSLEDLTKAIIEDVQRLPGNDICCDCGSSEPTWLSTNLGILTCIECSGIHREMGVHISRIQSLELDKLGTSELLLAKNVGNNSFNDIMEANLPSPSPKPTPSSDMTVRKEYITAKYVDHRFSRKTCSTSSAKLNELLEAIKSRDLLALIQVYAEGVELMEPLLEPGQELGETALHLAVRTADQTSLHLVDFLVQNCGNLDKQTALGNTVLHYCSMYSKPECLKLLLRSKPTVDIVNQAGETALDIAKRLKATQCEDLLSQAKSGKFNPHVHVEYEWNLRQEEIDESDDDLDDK
pPAFAH inh: inhibitors of human plasma PAF acetylhydrolase (pPAFAH); Q13093; recombinant pPAFAH, FP-rhodamine probe fluorescence polarization; inhibition, % at 3.39 µM; 330,000 compounds, 1.5% hits;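 active means inhibition above the mean inhibition across the screen plus 3 SD, cut at about 25% in these data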;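 further: inhibitors block binding of the rhodamine activity-based probe so polarization drops; 0% = enzyme with DMSO and 100% = wells lacking pPAFAH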
PAFAH2 confirm: PAFAH2 (human) inhibition, confirmed; 2,300 compounds, 65% hits; AID 493030; recombinant PAFAH2, FP-rhodamine activity probe, fluorescence polarization; shares compounds with PAFAH2 inh; inhibition, % at 3.39 µM;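 active means mean inhibition over three repeats above a set limit taken from the earlier primary screen, cut at about 30% in these data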;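 further: inhibitor blocks binding of rhodamine activity probe so polarization falls; 0% = enzyme with DMSO and 100% = wells lacking PAFAH2 protein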
An asterisk follows results filed as active; · = not tested or not shown. Rows were chosen to be rich in hits. Some 2.7% of all compounds tested hit in one or more screens of this group.

SMILES	PAFAH2 inh	PAFAH1B3 inh	PAFAH1B2 FP inh	ARFGAP1 inhibitor	ASAP1 GAP inh	pPAFAH inh	PAFAH2 confirm
O=C(C=Cc1ccc(O)c(O)c1)NCC(=O)NC(Cc1ccccc1)C(=O)O (stereo not drawn)	·	·	·	1.2	-10.4	·	·
C[C@@H]1COc2cc(N3CCOCC3)ccc2S(=O)(=O)N1	·	·	·	-6.5	-1.4	·	·
COC(=O)C1=C(C)N(Cc2ccccc2C(F)(F)F)C(=NCc2ccccc2C(F)(F)F)NC1c1ccc(C(F)(F)F)cc1 (stereo not drawn)	·	·	·	-3.2	-4.0	·	·
O=C(COC(=O)c1cccs1)Nc1cccc(S(=O)(=O)NC2=NCCCCC2)c1	48.4*	7.5	4.7	8.0	-1.8	4.1	36.2*
CC1CC1C(=O)OCC(=O)NCc1ccc(Cl)cc1 (stereo not drawn)	45.7*	0.6	6.0	-1.2	7.4	6.6	22.9
COc1cccc(NC(=O)COC(=O)c2cc(S(=O)(=O)N3CCOCC3)ccc2C)c1	35.1*	6.2	1.4	7.2	9.8	3.2	21.2
CCOC(=O)C1=CCN(S(=O)(=O)c2ccc(Cl)cc2)C1c1cccc(F)c1 (stereo not drawn)	·	·	·	-3.8	2.0	·	·
Cc1cccc(/C=N/NC(=O)Cn2nc(C)cc2C)n1	5.2	2.2	-2.0	-0.2	10.2	9.0	·
O=C(COC(=O)c1c(F)cccc1Cl)NC1CCCCC1	65.7*	5.0	3.2	10.8	-2.2	·	48.2*
Cc1ccc(CSc2nnc(SCC(=O)N/N=C/c3c[nH]c4ccccc34)s2)cc1	29.8*	2.4	3.5	3.8	13.2	·	31.2*
CC(=O)c1ccccc1C(=O)N1CCCC(CCC(=O)N2CCN(c3ccccn3)CC2)C1 (stereo not drawn)	8.6	6.5	10.1	-5.2	-4.6	6.9	·
COc1cccc(/C=C/C(=O)OCC(=O)NCCc2ccccc2)c1	32.4*	4.1	-1.7	6.9	6.3	5.0	22.8
Fc1cccc(F)c1/C=C/c1ccc2ccccc2n1	-9.5	2.6	-2.6	-4.3	8.4	3.5	·
Cc1ccc(S(=O)(=O)NNC(=O)C2CCCCC2)cc1	-5.8	3.1	2.4	4.6	10.9	-4.2	·
C#CCNC(=O)C[C@H]1C[C@@]2(C(=O)OC)C(=C[C@H](C(C)C)O[C@@H]2C2CC2)N(Cc2ccccc2)C1=O	·	·	·	-15.5	5.1	·	·
CCCC[C@@H]1CCCO[C@@](C(=O)NCc2ccccn2)(C(F)(F)F)C1	-1.0	-3.9	0.5	12.4	12.4	1.7	·
O=C(OCc1cn(-c2ccc(Cl)cc2)nn1)c1ccccc1	69.4*	4.0	5.0	21.4	-13.5	10.1	69.4*
CCN(CC)S(=O)(=O)c1ccc(N2CCOCC2)c(NC(=O)Cc2cccc3ccccc23)c1	60.5*	6.5	-6.8	-4.6	-6.2	8.5	45.0*
O=C(N/N=C/c1ccc(-c2ccccc2Cl)o1)c1ccccc1	0.8	0.6	1.3	8.9	10.3	5.3	·
COc1cc(Cl)c(NS(=O)(=O)c2ccc(-c3ccc(=O)[nH]n3)o2)c(OC)c1	32.1*	-1.5	0.2	12.4	10.3	4.6	1.1
Cc1sc2nc(-c3ccc(Br)cc3)oc(=O)c2c1C	49.1*	8.7	7.1	·	·	-2.3	35.6*
CC1=NOC(=O)/C1=C\c1ccc(-c2ccc(Cl)c(C(=O)O)c2)o1	48.7*	18.5	5.4	3.2	-17.9	·	32.9*
CS(=O)(=O)/C(C#N)=C/c1cccn1S(=O)(=O)c1cccc2ccccc12	·	·	·	0.5	-1.9	·	·
Cc1c(Cl)cccc1N=Cc1ccc([N+](=O)[O-])s1	71.1*	13.5	13.2	1.8	-1.4	11.0	8.3
COc1cc(/C=C2\C(=O)ON=C2c2ccccc2)cc(Br)c1O	59.1*	-6.5	1.9	-6.7	-0.7	2.9	61.0*
SMILES	PAFAH2 inh	PAFAH1B3 inh	PAFAH1B2 FP inh	ARFGAP1 inhibitor	ASAP1 GAP inh	pPAFAH inh	PAFAH2 confirm
C=CCCC[C@H]1OC(=O)[C@H](C)NC(=O)[C@H](C(C)C)NC(=O)[C@@H]2CCCN2C(=O)[C@H](Cc2ccccc2)OC(=O)[C@@H](C(C)C)N(C)C(=O)[C@H](C(C)C)NC(=O)C1(C)C	·	·	·	3.5	7.1	·	·
CCOc1ccc(C(=O)OCC(=O)NCc2ccccc2)cc1OCC	72.4*	9.4	2.1	-2.1	8.2	0.9	65.7*
CC1Cc2ccccc2N1S(=O)(=O)c1cccc(C(=O)NC2CC2)c1 (stereo not drawn)	12.0	-2.7	5.5	-9.7	-0.8	1.0	·
N#Cc1c(NCCN)nc(-c2ccccc2)c2c1CCCC2	6.8	1.7	3.5	3.4	-8.5	0.5	·
Cc1nc(NC(=O)COC(=O)C(NC(=O)c2ccco2)C(C)C)c(Cl)cc1Cl (stereo not drawn)	0.6	-6.0	-1.6	-2.8	17.8	6.8	·
NS(=O)(=O)c1ccc(OCCCN2CCC(C(O)(c3ccccc3)c3ccccc3)CC2)cc1	·	·	·	1.6	1.9	·	·
CCOC(=O)N1CCC(N2C(=O)c3ccc(C(=O)Nc4cccc(OC)c4)cc3C2=O)CC1	-0.7	7.6	0.2	-3.6	-7.8	-2.2	·
O=C(COC(=O)/C=C/c1ccc(F)cc1)Nc1ccc(S(=O)(=O)N2CCOCC2)cc1	3.6	4.0	1.8	17.5	11.8	3.1	·
CC(=O)Nc1ccc(C(=O)OCC(=O)NC(=O)NC(C)(C)C)cc1	41.1*	7.1	1.0	-13.7	1.7	3.1	30.7*
CCCN1C(=O)c2n[nH]c(C)c2C1c1ccc2c(c1)OCO2 (stereo not drawn)	·	·	·	-3.4	-13.2	·	·
COc1ccc(NC(=O)CSc2nc3sc4c(c3c(=O)n2-c2ccc(OC)cc2)CCN(C)C4)cc1	-7.4	-9.9	1.4	19.6	11.9	2.6	·
O=C(COC(=O)c1cccc(Cl)c1)NCc1ccccc1	19.6	5.4	1.9	6.1	-0.5	13.6	·
CCC(C)c1ccccc1NC(=O)COC(=O)c1ccc(C)c(NC(=O)c2ccco2)c1 (stereo not drawn)	78.3*	3.7	-0.5	-4.7	8.1	0.6	73.6*
NC(=O)[C@@H]1CCCN1C(=O)[C@@H](Cc1ccccc1)NC(=O)[C@H]1O[C@@H](n2ccc(=O)[nH]c2=O)[C@H](O)[C@@H]1O	·	·	·	1.1	3.1	·	·
CCC(=O)Nc1ccc(C(=O)n2ccc(C)n2)cc1	58.8*	8.6	5.3	-1.2	4.1	-9.3	60.8*
O=C(COC(=O)c1ccc2ncsc2c1)Nc1cc(Cl)ccc1F	66.4*	4.0	1.6	20.6	7.6	·	60.2*
COc1cc(/C=C/C(=O)OCC(=O)N2CCC(Cc3ccccc3)CC2)ccc1O	13.8	6.1	-2.4	-2.8	-9.9	11.8	·
O=C(COC(=O)c1ccc(OC(F)F)cc1)NCCC1=CCCCC1	40.8*	-2.3	0.7	-1.6	-10.2	22.3	14.9
O=C(COC(=O)/C=C/c1ccc(OC(F)F)cc1)NC1CCCCCC1	74.9*	6.1	3.9	12.3	2.8	21.1	69.8*
CCC(C)c1ccccc1NC(=O)COC(=O)C1=COCCO1 (stereo not drawn)	62.1*	11.4	5.0	3.1	0.5	9.4	48.3*
